miR122 inh = miR-122 inhibition in Huh7 cells; 340,000 compounds, 0.3% hits; Huh7 miR-122 Renilla luciferase sensor, 48 h; neutral wells = 0, positive control = 100; AID 602342; activation (reporter increase), % at 12.5 µM;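 active means mean replicate activation score at least 90 and every replicate individually at or above 90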;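 further: higher luciferase means less miR-122 activity so hits act as miR-122 inhibitors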
697 NFkB inh = inhibitors of the PMA/ionomycin-induced NF-kB reporter in 697 B cells. inhibition, % at 4 µM. 330,000 compounds, 0.33% hits. 697 B-cell NF-kB luciferase reporter, 16 h. AID 435022; in the data active means inhibition above about 35%
Jurkat NFkB inh = inhibitors of the PMA/ionomycin-induced NF-kB reporter in Jurkat cells. PMA/ionomycin-induced NF-kB luciferase reporter, luminescence. inhibition, % at 4 µM. 330,000 compounds, 0.53% hits; in the data active means inhibition above about 50%
NR2E3 ag-1 = human photoreceptor-specific nuclear receptor agonism; inhibition of corepressor binding, % at 3.98 µM; CHO-S Gal4-NCOR/VP16-NR2E3 two-hybrid, luciferase; AID 602229; 360,000 compounds, 0.35% hits; Q9Y5X4;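 active means inhibition above the mean of all tested compounds plus 3 SD, cut at about 70% in these data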;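 further: 0% = DMSO with NR2E3 transfected cells and 100% = cells lacking NR2E3 construct; higher means lower luciferase signal from less NR2E3 corepressor binding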
Target sequence (Q9Y5X4 whole entry, looked up, the tested form may be a part): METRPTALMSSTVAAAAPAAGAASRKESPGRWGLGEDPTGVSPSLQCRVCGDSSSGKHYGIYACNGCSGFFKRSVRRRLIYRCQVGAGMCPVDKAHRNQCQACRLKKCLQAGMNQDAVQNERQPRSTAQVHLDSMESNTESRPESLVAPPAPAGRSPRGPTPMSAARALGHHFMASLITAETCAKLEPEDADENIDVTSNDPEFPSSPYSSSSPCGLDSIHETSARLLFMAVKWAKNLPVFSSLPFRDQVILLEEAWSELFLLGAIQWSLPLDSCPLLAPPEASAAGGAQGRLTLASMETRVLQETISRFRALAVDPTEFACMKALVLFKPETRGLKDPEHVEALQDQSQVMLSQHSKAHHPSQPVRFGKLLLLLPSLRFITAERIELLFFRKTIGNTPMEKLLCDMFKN
NR2E3 ag-2 = NR2E3 (human) agonism. inhibition of corepressor binding, % at 4.78 µM. 320,000 compounds, 0.12% hits. Q9Y5X4. GST-NR2E3/biotin-RetCOR TR-FRET, 1536-well;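 active means percent inhibition above the cutoff of mean plus 3 SD of all tested compounds, set per screening campaign, cut at about 20% in these data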;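 further: 0% = DMSO wells and 100% = biotin wells as full block of FRET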
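System: GST-tagged NR2E3 plus biotinylated RetCOR corepressor; Buffer or medium: pH 7.5 Tris-based buffer; Probe or stimulus: RetCOR corepressor, biotinylated, 7 nM; Doses: compound at 4.8 µM, single dose; Schedule: 5 h incubation at 4 °C; Technique: time-resolved FRET; Evaluation: percent inhibition of TR-FRET ratio; Replication: one well per compound, singlicate testing.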
FGF22 binding = binders of recombinant human FGF22 by thermal shift. activity (Tm shift, normalised), % at 9.99 µM. 340,000 compounds, 1.5% hits. AID 651658. SYPRO orange fluorescence; percent of sucrose octasulfate shift, DMSO zero. Q9HCT0;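 active means mean Tm shift, scaled 0 neutral to 100 positive control, at about 1.3% or above, every replicate too, limit read from the data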
Target sequence (Q9HCT0 whole entry, looked up): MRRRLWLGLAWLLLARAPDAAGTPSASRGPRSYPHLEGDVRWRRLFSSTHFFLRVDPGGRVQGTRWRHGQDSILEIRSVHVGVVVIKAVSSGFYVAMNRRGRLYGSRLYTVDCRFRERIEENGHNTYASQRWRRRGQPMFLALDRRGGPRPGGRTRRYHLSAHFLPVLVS
Jurkat NFkB conf = inhibitors of the PMA/ionomycin-induced NF-kB reporter in Jurkat cells, retest; AID 435020; shares compounds with Jurkat NFkB inh; Jurkat NF-kB luciferase, 16 h; inhibition, % at 4 µM; 2,700 compounds, 27% hits;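 active means inhibition reaching about 45% at 4 µM in either replicate, limit read from the data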;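 further: plate controls were PMA/ionomycin stimulated DMSO wells for no effect and unstimulated DMSO wells for full effect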
697 NFkB conf = inhibitors of the PMA/ionomycin-induced NF-kB reporter in 697 B cells, retest; inhibition, % at 4 µM; 2,000 compounds, 35% hits; 697 B-cell NF-kB luciferase, 16 h; shares compounds with 697 NFkB inh; AID 449746; in the data active means inhibition mostly above about 28%, no sharp cut-off; inactive means mostly below about 22%
The depositor's hits bear a star; i = inactive; . = not tested or not shown; [ ] = another dose, or the depositor's remark. Shown are actives, neighbours in structure and some others; about 2.2% of the full set was active somewhere.

SMILES	miR122 inh	697 NFkB inh	Jurkat NFkB inh	NR2E3 ag-1	NR2E3 ag-2	FGF22 binding	Jurkat NFkB conf	697 NFkB conf
COc1ccc(OC)c(NC(=O)CSc2ncnc3c2cnn3-c2ccccc2Cl)c1	.	71*	50*	65	-2	.	65*	50*
O=C(Nc1ccc(NC(=O)C23CC4CC(CC(C4)C2)C3)cn1)c1ccco1	-5	-101	-151	-51	-1	.	-66	.
c1ccc2sc(Sc3ncnc4sccc34)nc2c1	.	63*	98*	14	3	0	53*	60*
CCOP(=O)(OCC)c1nc(-c2cccc3ccccc23)oc1N1CCOCC1	.	2	4	16	-2	.	.	.
S=C1NCN(Cc2cccnc2)CN1	-7	13	-1	0	1	0	.	.
CCSc1cc(C)nc2c(-c3ccccc3)cnn12	.	-264	-153	-76	1	0	-100	-269
COc1ccc(NC(=O)N(C)C[C@H]2Oc3cc(C#CCC(C)C)ccc3S(=O)(=O)N([C@@H](C)CO)C[C@H]2C)cc1	-40[16.7 µM]	.	.	.	.	1	.	.
C/C=C/c1cnc2c(c1)C(=O)N([C@@H](C)CO)C[C@H](C)[C@H](CN(C)S(=O)(=O)c1ccc(OC)cc1)O2	-1[16.7 µM]	.	.	.	.	1	.	.
CCOC(=O)C1=C(NC(=S)NC(=O)c2ccccc2)c2ccccc2CC1(C)CC (stereo not given)	5	-267	-37	17	-3	.	.	-25
CCCC#Cc1ccc2c(c1)O[C@@H](CN(C)C(=O)COC)[C@H](C)CN([C@H](C)CO)S2(=O)=O	-2[16.7 µM]	.	.	.	.	0	.	.
CCCn1c(SCC(=O)NC2CCCCC2)nnc1-c1ccccn1	.	3	9	-3	-1	0	.	.
Cc1ccc(NS(=O)(=O)c2ccc(-n3cccn3)cc2)cc1Cl	81	.	.	4	.	0	.	.
Cc1ccc(S(=O)(=O)CCC(=O)OC2CC(C)OC2=O)cc1 (stereo not given)	-6	17	-214	5	.	0	13	.
C(=N\Nc1nc2ccccc2s1)/c1ccc2c(c1)OCO2	.	-333	-205	-167	0	0	-91	-264
Cc1ccc(NC(=O)c2noc3c2CCCCC3)cc1	2	-220	-193	-119	0	.	-79	.
COc1cccc(N=Nc2ccc3ccccc3c2O)c1	.	i	-197	-76	4	0	-112	-295
CC(C)(C)[S@](=O)N1Cc2cc(C(=O)N3CCc4ccccc4C3)nc(-c3cccc(-c4cncnc4)c3)c2[C@@H]1CCO	.	.	.	.	.	0	.	.
c1cc2c(cc1C1=NNC(=NC3CC3)SC1)OCCO2	9	57*	60*	0	-1	0	78*	24
COc1ccc(-c2cc3nc4n(c(=O)c3s2)CCCCC4)cc1	.	-267	-173	-164	0	0	-120	-322
COc1ccc(C(C(=O)NC2CCCCC2)N(C(=O)CCl)c2ccc(OC)cc2)cc1 (stereo not given)	-13	98*	93*	-30	-2	.	32	80*
CC1CCCN(C(=O)Cn2nnc(-c3ccc(F)cc3)n2)C1 (stereo not given)	1	8	8	-17	8	0	.	.
Fc1ccc(-c2csc(Nc3ccccn3)n2)cc1	.	-264	-169	-192	3	0	-74	-216
CCCCCc1ccc(OCCCC[n+]2cccc(C)c2)c(CCCCC)c1	-25	42*	63*	-5	2	.	58*	48*
Cc1cc(C)c(S(=O)(=O)NCCc2ccccc2)c(C)c1	.	16	-14	17	0	0	.	.
CN1CCCCN2[C@@H](CO)[C@@H](c3ccc(C#CC4(O)CCCC4)cc3)[C@@H]2C1	12[16.7 µM]	.	.	.	.	-1	.	.
SMILES	miR122 inh	697 NFkB inh	Jurkat NFkB inh	NR2E3 ag-1	NR2E3 ag-2	FGF22 binding	Jurkat NFkB conf	697 NFkB conf
O=C(Nc1ccc2ccccc2c1)c1ccc(Cl)cc1	4	-476	-215	-161	4	0	-126	-486
Cc1ccn2cc(CCNC(=O)COc3ccccc3)nc2c1	-4	35	-12	-3	0	0	.	-12
CCC(=O)Nc1ccc2c(c1)C(=O)N(C)[C@@H]1CC[C@H](CC(=O)NCc3ccc(OC)cc3)O[C@H]1CO2	1[16.7 µM]	.	.	.	.	0	.	.
COc1ccc(C(C(=O)NC2CCCCC2)N(C(=O)CCl)c2ccc(C)cc2)cc1 (stereo not given)	.	95*	95*	4	-2	0	39	-10
Cc1ccccc1-c1cc(-c2ccccc2O)on1	-8	-98	-193	-114	3	.	-128	.
O=C(Nc1ccc(N2CCN(C(=O)c3ccc(Cl)cc3)CC2)cc1)c1ccc2c(c1)OCCO2	-1	39*	58*	-11	2	.	57*	-40
COc1cc(-c2c(-c3cc(OC)c(OC)c(OC)c3)noc2C)ccc1F	.	-280	71*	.	5	0	47*	-162
Cc1nc2cc(NC(=O)c3ccc(Br)s3)ccc2s1	-1	-14	-221	-15	4	0	-55	.
Cc1ccc(/C=N/Nc2cccc3cccnc23)c(O)c1	7	-123	-152	-106	-3	0	-77	.
CC(C)NC(=O)N(C)C[C@@H]1Oc2c(NC(=O)C3CCOCC3)cccc2C(=O)N([C@@H](C)CO)C[C@@H]1C	-8[16.7 µM]	.	.	.	.	0	.	.
C/C=C/c1ccc2c(c1)O[C@@H](CN(C)Cc1cccc(F)c1)[C@H](C)CN([C@@H](C)CO)S2(=O)=O	.	.	.	.	.	0	.	.
NC(=O)c1ccsc1NC(=O)c1ccc2c(c1)CCCC2	6	-302	-183	-157	7	0	-120	-358
Cc1ccc(NC(=S)c2ccc(N(C)C)cc2)cc1	7	-96	-199	-132	3	.	-49	.
CC(=O)Nc1cccc(-c2csc(Nc3ccc(Cl)cn3)n2)c1	.	-194	-156	-133	0	1	-76	.
CCS(=O)(=O)N1CC(=O)N2[C@@H](CO)[C@H](c3ccc(-c4ccccc4F)cc3)[C@@H]2C1	.	.	.	.	.	1	.	.
N=c1c2c(n(Cc3ccc(Br)cc3)c3c1CCC3)CCCC2	.	52*	53*	-2	2	43*	40	32*
Cc1ccc(O)c(-c2cc(-c3ccc(F)cc3)no2)c1	6	-230	-193	-216	2	0	-144	.
